Experimental data published in ChEMBL document CHEMBL1125638, “Design and conformational analysis of several highly potent bradykinin receptor antagonists” (J Med Chem, 1991).
Values belong to the compound of their own block, whether it stands above or below them.

Assays:
[1] = Displacement of [3H]bradykinin from bradykinin receptor in guinea pig ileal membrane; type: cell membranes, Cavia porcellus
SV-T2 = assay: Binding affinity for bradykinin receptor of SV-T2 fibroblasts; type: functional, cell-based; conditions: Mus musculus, read-out: pA2 (converted)
Procedure, shortened: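 Functional antagonism measured as pA2 against bradykinin-stimulated prostaglandin synthesis in SV-T2 fibroblasts, which express only B2 bradykinin receptors. Agonist activity was also checked in the same cells at concentrations up to 10 µM.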

[2] = Displacement of [3H]bradykinin from bradykinin receptor of guinea pig ileal membrane; Inactive; design: species or system Cavia porcellus

Structure (SMILES): NC(N)=NCCC[C@@H](N)C(=O)N[C@@H](CCCN=C(N)N)C(=O)N1CCC[C@H]1C(=O)N1C[C@@H](O)C[C@H]1C(=O)NCC(=O)N[C@@H](Cc1cccs1)C(=O)N[C@@H](CO)C(=O)N1Cc2ccccc2C[C@@H]1C(=O)N1Cc2ccccc2C[C@H]1C(=O)N[C@@H](CCCN=C(N)N)C(=O)O
Ki [1]: 0.381 nM
Kb (SV-T2): 0.794 nM

Structure (SMILES): NC(N)=NCCC[C@@H](N)C(=O)N[C@@H](CCCN=C(N)N)C(=O)N1CCC[C@H]1C(=O)N1C[C@@H](O)C[C@H]1C(=O)NCC(=O)N[C@@H](Cc1cccs1)C(=O)N[C@@H](CO)C(=O)N1Cc2ccccc2C[C@@H]1C(=O)N1Cc2ccccc2C[C@@H]1C(=O)N[C@@H](CCCN=C(N)N)C(=O)O
Ki [1]: 571 nM
Kb (SV-T2): 2510 nM

Structure (SMILES): NC(N)=NCCC[C@@H](N)C(=O)N[C@@H](CCCN=C(N)N)C(=O)N1CCC[C@H]1C(=O)N1C[C@@H](O)C[C@H]1C(=O)NCC(=O)N[C@@H](Cc1cccs1)C(=O)N[C@@H](CO)C(=O)N1Cc2ccccc2C[C@@H]1C(=O)N1C2CCCC2C[C@H]1C(=O)N[C@@H](CCCN=C(N)N)C(=O)O (stereo partly specified)
Ki [1]: 0.176 nM
Kb (SV-T2): 0.398 nM

Structure (SMILES): NC(N)=NCCC[C@@H](N)C(=O)N[C@@H](CCCN=C(N)N)C(=O)N1CCC[C@H]1C(=O)N1C[C@H](O)C[C@H]1C(=O)NCC(=O)N[C@@H](Cc1ccccc1)C(=O)N[C@@H](CO)C(=O)N[C@H](Cc1ccccc1)C(=O)N[C@@H](Cc1ccccc1)C(=O)N[C@@H](CCCN=C(N)N)C(=O)O
Ki [1]: 26.8 nM
Kb (SV-T2): 6.31 nM

Continued, in another order:

Ki [2]: Not Active
Structure (SMILES): NC(N)=NCCC[C@@H](N)C(=O)N[C@@H](CCCN=C(N)N)C(=O)N1CCC[C@H]1C(=O)N1C[C@@H](O)C[C@H]1C(=O)NCC(=O)N[C@@H](Cc1cccs1)C(=O)N[C@H]1CSSC[C@@H](C(=O)O)NC(=O)[C@H](CCCN=C(N)N)NC(=O)[C@H](Cc2ccccc2)NC(=O)[C@H]2Cc3ccccc3CN2C1=O

Ki [1]: 876 nM
Structure (SMILES): NC(N)=NCCC[C@@H](N)C(=O)N[C@@H](CCCN=C(N)N)C(=O)N1CCC[C@H]1C(=O)N1C[C@@H](O)C[C@H]1C(=O)NCC(=O)N[C@@H](Cc1cccs1)C(=O)N[C@H]1CSSC[C@@H](C(=O)N[C@@H](CCCN=C(N)N)C(=O)O)NC(=O)[C@H](Cc2ccccc2)NC(=O)[C@@H](Cc2ccccc2)NC1=O
Kb (SV-T2): 3980 nM
